{"source": "paper PMC10247892", "about": "(Biomedicine & Pharmacotherapy, 2023)", "key": {"[1]": {"tested_on": "Calu-3 cells", "assay": "Lipidomic analysis of Calu-3 cells after MβCD treatment", "format": "cell-based", "conditions": "increasing concentrations, 2 h", "method_in_brief": "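Calu-3 cells were seeded at 3 million/well and treated with 0, 0.6 or 2.5 mM test compound for 2 h at 37 °C and 5 % CO2. Plasma membrane lipid composition was then measured by lipidomics.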"}, "[2]": {"tested_on": "SARS-CoV-2 NanoLuc replicative competent reporter virus", "design": "species or system golden Syrian hamsters", "conditions": "hamster, in vivo"}, "[3]": {"molecular_target": "SARS-CoV-2 3CL main protease (MBP-tagged) (Severe acute respiratory syndrome coronavirus 2, UniProt P0DTD1)", "format": "biochemical", "conditions": "increasing concentrations"}}, "note": "“Also recorded” adds a separate entry of the source.", "data": [{"substance": "Methyl-β-cyclodextrin [MβCD]", "values": [{"measurement": "Effect on phosphatidylcholine (in words)", "setting": "[1]", "value": "did not affect phosphatidylcholine"}, {"measurement": "Nanoluciferase signal in nasal turbinates and lungs (in words)", "setting": "[2]", "value": "no nanoluciferase signal was detected; also recorded: no sign of infection was detected"}, {"measurement": "Inhibition of M^pro activity (in words)", "setting": "[3]", "value": "did not show activity"}]}]}
